Data: ChEMBL document CHEMBL2150931, “Design, synthesis, and biological activity of a novel series of human sirtuin-2-selective inhibitors” (J Med Chem, 2012)

What was measured:
[1] = molecular target: T1, NAD-dependent protein deacetylase sirtuin-2 (Homo sapiens, UniProt Q8IXJ6); experiment: Inhibition of human recombinant SIRT2 using Fluor de Lys-SIRT as substrate incubated for 60 mins prior to substrate addition measured after 60 mins by fluorimetric analysis
T1 sequence (Q8IXJ6 whole entry): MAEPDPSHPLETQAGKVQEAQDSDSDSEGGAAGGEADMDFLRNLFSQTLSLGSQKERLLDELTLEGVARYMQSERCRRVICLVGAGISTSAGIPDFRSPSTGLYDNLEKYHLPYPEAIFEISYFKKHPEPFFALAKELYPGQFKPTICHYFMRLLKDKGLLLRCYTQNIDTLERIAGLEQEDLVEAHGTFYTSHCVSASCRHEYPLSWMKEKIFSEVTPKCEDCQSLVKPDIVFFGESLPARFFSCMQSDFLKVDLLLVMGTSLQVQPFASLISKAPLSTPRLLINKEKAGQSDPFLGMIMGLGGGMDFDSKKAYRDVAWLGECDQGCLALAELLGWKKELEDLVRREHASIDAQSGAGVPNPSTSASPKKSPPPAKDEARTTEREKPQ
Summary of the method: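 Human recombinant SIRT2 preincubated with 1 mM NAD⁺ and serial compound dilutions for 60 min at 37 °C, then 25 μM Fluor de Lys-SIRT substrate added. Reaction stopped at 60 min with Developer II containing nicotinamide. Fluorescence read 45 min later at ex 360/em 460 nm. % inhibition taken against control wells. IC₅₀ obtained by regression of log[Inh] vs logit % inhibition; means of ≥3 experiments.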

[2] = molecular target: T2, NAD-dependent protein deacetylase sirtuin-1 (Homo sapiens, UniProt Q96EB6); experiment: Inhibition of human recombinant SIRT1 using Fluor de Lys-SIRT as substrate incubated for 60 mins prior to substrate addition measured after 60 mins by fluorimetric analysis
T2 sequence (Q96EB6 whole entry): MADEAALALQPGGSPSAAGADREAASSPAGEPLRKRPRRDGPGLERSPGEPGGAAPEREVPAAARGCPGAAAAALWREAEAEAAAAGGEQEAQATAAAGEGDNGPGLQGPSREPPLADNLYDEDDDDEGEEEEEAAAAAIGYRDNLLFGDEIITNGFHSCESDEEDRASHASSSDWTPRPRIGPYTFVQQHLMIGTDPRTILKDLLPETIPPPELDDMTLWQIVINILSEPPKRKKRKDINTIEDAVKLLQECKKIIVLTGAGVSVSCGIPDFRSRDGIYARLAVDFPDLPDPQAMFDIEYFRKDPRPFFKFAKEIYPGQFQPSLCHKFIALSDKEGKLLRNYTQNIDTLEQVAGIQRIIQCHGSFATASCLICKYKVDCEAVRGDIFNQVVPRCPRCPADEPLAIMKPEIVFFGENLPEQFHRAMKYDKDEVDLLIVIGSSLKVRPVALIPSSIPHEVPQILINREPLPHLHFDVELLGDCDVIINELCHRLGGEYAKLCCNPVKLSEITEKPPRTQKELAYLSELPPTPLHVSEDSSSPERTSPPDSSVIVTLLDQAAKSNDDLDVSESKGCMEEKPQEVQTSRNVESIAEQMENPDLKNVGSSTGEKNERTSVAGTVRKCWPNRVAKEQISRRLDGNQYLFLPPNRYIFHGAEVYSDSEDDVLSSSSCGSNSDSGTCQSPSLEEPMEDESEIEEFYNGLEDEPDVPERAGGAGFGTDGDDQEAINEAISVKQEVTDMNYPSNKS
Summary of the method: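 Human recombinant SIRT1 run the same way: 60 min at 37 °C with 1 mM NAD⁺ and serial compound dilutions, then 25 μM Fluor de Lys-SIRT substrate for 60 min. Stopped with nicotinamide-containing Developer II and read 45 min later at ex 360/em 460 nm. IC₅₀ from logit regression of % inhibition vs control; means of ≥3 experiments.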

[3] = molecular target: T3, NAD-dependent protein deacetylase sirtuin-3, mitochondrial (Homo sapiens, UniProt Q9NTG7); experiment: Inhibition of human recombinant SIRT3 using Fluor de Lys-SIRT as substrate incubated for 60 mins prior to substrate addition measured after 60 mins by fluorimetric analysis
T3 sequence (Q9NTG7 whole entry): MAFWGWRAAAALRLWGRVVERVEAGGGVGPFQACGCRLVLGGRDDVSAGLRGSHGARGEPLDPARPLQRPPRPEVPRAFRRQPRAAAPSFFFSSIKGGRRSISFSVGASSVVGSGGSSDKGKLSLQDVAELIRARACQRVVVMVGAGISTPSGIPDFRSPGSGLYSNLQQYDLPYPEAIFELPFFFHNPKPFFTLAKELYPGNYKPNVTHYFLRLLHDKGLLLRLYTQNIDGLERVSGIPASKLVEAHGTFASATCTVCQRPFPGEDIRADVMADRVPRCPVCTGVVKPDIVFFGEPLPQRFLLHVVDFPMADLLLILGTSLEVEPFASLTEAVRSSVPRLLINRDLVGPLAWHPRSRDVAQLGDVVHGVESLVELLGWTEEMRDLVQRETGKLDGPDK

Row | SMILES | IC50 [1] [µM] | IC50 [2] [µM] | IC50 [3] [µM]
1 | NC(=O)c1ccccc1Nc1cccc(C(F)(F)F)c1 | 100 |  | 
2 | NC(=O)c1ccccc1Nc1cccc(OCc2ccccc2)c1 | 54 | > 300 | 
3 | NC(=O)c1ccccc1Sc1ccccc1 | > 100 |  | 
4 | CN(C(=O)c1cccc(Nc2ccccc2C(N)=O)c1)c1ccccc1 | > 100 | > 100 | 
5 | Cc1ccccc1CCOc1cccc(Nc2ccccc2C(N)=O)c1 | 1.8 | > 100 | 
6 | NC(=O)c1ccccc1Nc1ccc(NC(=O)C2CCNCC2)cc1 | 53 | > 100 | 
7 | CN(C)C(=O)c1ccccc1Nc1ccccc1 | > 100 | > 100 | 
8 | NC(=O)c1ccccc1Nc1cccc(OCCCc2ccccc2)c1 | 4.3 | > 300 | 
9 | NC(=O)c1ccccc1Nc1cccc(C(=O)O)c1 | > 100 | > 100 | 
10 | CC(=O)Nc1ccc(Nc2ccccc2C(N)=O)cc1 | 77 | > 100 | 
11 | COC(=O)c1cccc(Nc2ccccc2C(N)=O)c1 | > 100 | > 100 | 
12 | NC(=O)c1ccccc1Nc1ccc(C(F)(F)F)cc1 | 69 |  | 
13 | CC(C)COc1cccc(Nc2ccccc2C(N)=O)c1 | 30 | > 300 | 
14 | NC(=O)c1ccccc1Nc1ccc(-c2ccccc2)cc1 | > 100 | > 100 | 
15 | NC(=O)c1ccccc1Nc1cccc(OCCc2ccc(Br)cc2)c1 | 1.2 | > 100 | 
16 | NC(=O)c1ccccc1Nc1cccc(OCCc2cccc(F)c2)c1 | 0.57 | > 100 | > 300
17 | NC(=O)c1ccccc1Nc1ccc(Oc2ccccc2)cc1 | > 100 | > 100 | 
18 | NC(=O)c1ccccc1Nc1cccc(OCCc2ccc(F)cc2)c1 | 2.7 | > 100 | 
19 | NC(=O)c1ccccc1Nc1cccc(CCC(=O)O)c1 | > 100 | 93 | 
20 | NC(=O)c1ccccc1Nc1cccc(OCCc2cccc(Br)c2)c1 | 3.4 | > 100 | 
21 | COc1ccc(Nc2ccccc2C(N)=O)cc1 | 80 | > 100 | 
22 | O=C(O)c1ccccc1Nc1ccccc1 [FENAMIC ACID] | > 100 | 68 | 
23 | NC(=O)c1ccccc1Nc1cccc(CO)c1 | > 100 |  | 
24 | CN(Cc1ccccc1)C(=O)c1cccc(Nc2ccccc2C(N)=O)c1 | 40 | > 100 | 
25 | NC(=O)c1ccccc1Nc1ccc(CCc2ccccc2)cc1 | 88 | > 100 | 

Row | SMILES | IC50 [1] [µM] | IC50 [2] [µM] | IC50 [3] [µM]
26 | NC(=O)c1ccccc1Nc1ccc(C(=O)Nc2ccccc2)cc1 | 23 | > 100 | 
27 | N#Cc1ccc(Nc2ccccc2C(N)=O)cc1 | 93 |  | 
28 | NC(=O)c1ccccc1Nc1cccc(/C=C/C(=O)O)c1 | > 100 |  | 
29 | NC(=O)c1ccccc1Nc1cccc(OCCc2ccc(Cl)cc2)c1 | 0.83 | > 100 | 
30 | NC(=O)c1ccccc1Nc1ccccc1 [ANILINOBENZAMIDE] | > 100 |  | 
31 | Cc1cccc(Nc2ccccc2C(N)=O)c1 | 72 |  | 
32 | CN(C(=O)c1ccccc1)c1cccc(Nc2ccccc2C(N)=O)c1 | > 100 | > 100 | 
33 | NC(=O)c1ccccc1Nc1ccc(/C=C\c2ccccc2)cc1 | 20 | > 100 | 
34 | NC(=O)c1ccccc1Nc1cccc(NC(=O)Cc2ccccc2)c1 | 74 | > 100 | 
35 | CC(C)(C)c1ccc(Nc2ccccc2C(N)=O)cc1 | > 100 |  | 
36 | CC(C)C(=O)Nc1ccc(Nc2ccccc2C(N)=O)cc1 | > 100 | > 100 | 
37 | CN(c1ccccc1)c1ccccc1C(N)=O | > 100 | 75 | 
38 | NC(=O)c1ccccc1Nc1cccc(OCCc2ccccc2C(F)(F)F)c1 | 3.1 | > 100 | 
39 | NC(=O)c1ccccc1Nc1cccc(OCCc2cccc(C(F)(F)F)c2)c1 | 2.1 | > 100 | 
40 | NC(=O)c1ccccc1Nc1cccc(CCO)c1 | > 100 |  | 
41 | CNC(=O)c1ccccc1Nc1ccccc1 | > 100 | > 100 | 
42 | NC(=O)c1ccccc1Nc1cccc(OCCc2ccccc2Cl)c1 | 1.5 | > 100 | 
43 | NC(=O)c1ccccc1Nc1cccc(OCC2CCCCC2)c1 | 24 | 210 | 
44 | NC(=O)c1ccccc1Nc1cccc(OCCc2ccc(C(F)(F)F)cc2)c1 | 1.4 | > 100 | 
45 | NC(=O)c1ccccc1Oc1ccccc1 | > 100 | > 100 | 
46 | NC(=O)c1ccccc1Nc1ccc(NC(=O)c2ccccn2)cc1 | > 100 | > 100 | 
47 | CSc1ccc(Nc2ccccc2C(N)=O)cc1 | > 100 |  | 
48 | NC(=O)c1ccccc1Nc1ccc(NC(=O)c2ccccc2)cc1 | 17 | > 100 | 
49 | Cc1cccc(CCOc2cccc(Nc3ccccc3C(N)=O)c2)c1 | 1.8 | > 100 | 
50 | NC(=O)c1ccccc1Nc1cccc(OCCc2cccc(Cl)c2)c1 | 2 | > 100 | 

Row | SMILES | IC50 [1] [µM] | IC50 [2] [µM] | IC50 [3] [µM]
51 | NC(=O)c1ccccc1Nc1ccc(/C=C/c2ccccc2)cc1 | > 300 | > 100 | 
52 | NC(=O)c1ccccc1Nc1ccc(NC(=O)c2cccnc2)cc1 | 38 | > 100 | 
53 | COC(=O)/C=C/c1cccc(Nc2ccccc2C(N)=O)c1 | 32 |  | 
54 | NC(=O)c1ccccc1Nc1ccc(NC(=O)C2CCCCC2)cc1 | 25 | > 100 | 
55 | NC(=O)c1ccccc1Nc1cccc(Oc2ccccc2)c1 | 25 |  | 
56 | NC(=O)c1ccccc1NCc1ccccc1 | > 100 |  | 
57 | NC(=O)c1ccccc1Nc1ccc2ccccc2c1 | > 100 | > 100 | 
58 | NC(=O)c1ccccc1Nc1ccc(Cl)cc1 | > 100 | 56 | 
59 | NC(=O)c1ccccc1Nc1cccc(-c2ccccc2)c1 | 33 |  | 
60 | Cc1ccc(CCOc2cccc(Nc3ccccc3C(N)=O)c2)cc1 | 1.6 | > 100 | 
61 | NC(=O)c1ccccc1Nc1ccc(C(=O)O)cc1 | > 100 |  | 
62 | NC(=O)c1ccccc1Nc1cccc(C(=O)Nc2ccccc2)c1 | 83 | > 100 | 
63 | NC(=O)c1ccccc1Nc1cccc(NC(=O)c2ccccc2)c1 | 57 | > 100 | 
64 | COC(=O)c1ccc(Nc2ccccc2C(N)=O)cc1 | 83 | > 100 | 
65 | CN(C(=O)c1ccccc1)c1ccc(Nc2ccccc2C(N)=O)cc1 | > 300 | > 100 | 
66 | NC(=O)c1ccccc1Nc1cccc(OCCc2ccccc2Br)c1 | 1.1 | > 100 | 
67 | NC(=O)c1ccccc1Nc1cccc(OCCc2ccccc2F)c1 | 2 | > 100 | 
68 | COC(=O)CCc1cccc(Nc2ccccc2C(N)=O)c1 | 93 |  | 
69 | Cc1ccc(Nc2ccccc2C(N)=O)cc1 | 60 | > 100 | 
70 | CN(C(=O)Cc1ccccc1)c1cccc(Nc2ccccc2C(N)=O)c1 | > 100 | > 100 | 
71 | NC(=O)c1ccccc1Nc1cccc(C(=O)NCc2ccccc2)c1 | 39 | > 100 | 
72 | NC(=O)c1ccccc1Nc1ccc(NC(=O)c2ccncc2)cc1 | > 100 | > 100 | 
73 | CN(C(=O)c1ccc(Nc2ccccc2C(N)=O)cc1)c1ccccc1 | 69 | > 100 | 
